Laboratory results: ChEMBL document CHEMBL4665671 (ACS Med Chem Lett, 2019)
Converted amounts (≈) assume the structure as drawn. The source made the active and inactive calls. The calls are words filed in the database; no cut-off is given here.

How the values were obtained:
mTORC2 = mTORC2 (Homo sapiens, UniProt P42345); experiment: Inhibition of mTORC2 in human A2058 cells assessed as reduction in PKB phosphorylation at S473 residue incubated for 1 hr by Western blot analysis; assay type: cell-based
[1] = biological target: Phosphatidylinositol 4,5-bisphosphate 3-kinase catalytic subunit alpha isoform (Homo sapiens, UniProt P42336); experiment: Displacement of alexa fluor 647-labeled kinase tracer 314 from recombinant N-terminal His6-tagged p110alpha (unknown origin) by TR-FRET assay
mTORC1 = mTORC1 (Homo sapiens, UniProt P42345); experiment: Inhibition of mTORC1 in human A2058 cells assessed as reduction in ribosomal protein S6 phosphorylation at Ser235/236 residues incubated for 1 hr by Western blot analysis; assay type: cell-based
[2] = biological target: T1, Serine/threonine-protein kinase mTOR (Homo sapiens, UniProt P42345); experiment: Displacement of alexa fluor 647-labeled kinase tracer 314 from recombinant human N-terminal GST-fused mTOR (1360 to 2549 residues) expressed in baculovirus expression system by TR-FRET assay
[3] = Half life in C57BL/6J mouse brain at 10 mg/kg, po by UHPLC-MS analysis; assay type: ADME, organism-based
Outline: (§1)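 Male C57BL/6J mice, single oral dose 10 mg/kg. Compound extracted from plasma, brain and thigh muscle at set time points over 8 h and quantified by LC–MS. n = 3, mean per time point.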

[4] = Cmax in C57BL/6J mouse brain at 10 mg/kg, po after 30 mins by UHPLC-MS analysis; assay type: ADME, organism-based; set-up: route oral, dose 10 mg/kg, time 30 min; outline: as §1
Cytochrome P450 1A2 = biological target: T2, Cytochrome P450 1A2 (Homo sapiens, UniProt P05177); experiment: Inhibition of CYP1A2 (unknown origin) by fluorescence assay; assay type: ADME
T2 sequence (P05177 whole entry): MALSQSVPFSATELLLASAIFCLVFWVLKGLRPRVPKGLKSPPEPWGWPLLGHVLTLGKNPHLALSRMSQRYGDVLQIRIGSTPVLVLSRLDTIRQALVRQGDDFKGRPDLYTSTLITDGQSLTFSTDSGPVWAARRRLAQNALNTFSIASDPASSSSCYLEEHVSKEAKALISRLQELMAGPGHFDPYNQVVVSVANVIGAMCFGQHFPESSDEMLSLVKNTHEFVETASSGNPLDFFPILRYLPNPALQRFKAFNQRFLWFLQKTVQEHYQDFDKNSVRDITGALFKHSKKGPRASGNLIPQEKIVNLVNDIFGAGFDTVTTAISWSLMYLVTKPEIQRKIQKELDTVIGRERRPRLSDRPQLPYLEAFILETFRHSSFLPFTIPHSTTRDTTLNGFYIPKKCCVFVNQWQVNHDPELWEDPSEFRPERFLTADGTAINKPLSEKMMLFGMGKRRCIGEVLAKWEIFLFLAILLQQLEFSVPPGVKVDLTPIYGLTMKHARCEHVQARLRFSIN

[5] = biological target: T1, Serine/threonine-protein kinase mTOR; experiment: Displacement of alexa fluor 647-labeled kinase tracer 314 from recombinant human N-terminal GST-fused mTOR (1360 to 2549 residues) expressed in baculovirus expression system by TR-FRET assay relative to parent compound
Mus musculus [6] = experiment: Increase in glucose level in C57BL/6J mouse plasma at 10 mg/kg, po measured after 2 hrs by UV/Vis spectrometry analysis; assay type: functional, organism-based
Outline: (§2)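 Male C57BL/6J mice given a single oral 10 mg/kg dose. Plasma glucose and insulin levels followed over time after dosing. Mean ± SEM.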

[7] = Half life in C57BL/6J mouse plasma at 10 mg/kg, po by UHPLC-MS analysis; assay type: ADME, organism-based; outline: as §1
[8] = Clearance in human cryopreserved hepatocytes assessed per 10^6 cells at 2.5 uM measured up to 90 mins by LC-MS/MS analysis; assay type: ADME, cell-based, Hepatocyte; conditions: 1.5 h
Outline: (§3)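 Cultured rat, mouse, dog and human hepatocytes were incubated with compound. Clearance and half-life were measured. Each experiment was run with n = 3.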

[9] = AUC (0 to 8 hrs) in C57BL/6J mouse plasma at 10 mg/kg, po by UHPLC-MS analysis; assay type: ADME, organism-based; set-up: time < 8 hr, route oral, dose 10 mg/kg; conditions: in vivo; outline: as §1
[10] = Half life in dog cryopreserved hepatocytes at 2.5 uM measured up to 90 mins by LC-MS/MS analysis; assay type: ADME, cell-based, Canis lupus familiaris, Hepatocyte; conditions: 1.5 h; outline: as §3
[11] = Half life in human cryopreserved hepatocytes at 2.5 uM measured up to 90 mins by LC-MS/MS analysis; assay type: ADME, cell-based, Hepatocyte; conditions: 1.5 h; outline: as §3
[12] = Clearance in dog cryopreserved hepatocytes assessed per 10^6 cells at 2.5 uM measured up to 90 mins by LC-MS/MS analysis; assay type: ADME, cell-based, Canis lupus familiaris, Hepatocyte; conditions: 1.5 h; outline: as §3
[13] = AUC (0 to 8 hrs) in C57BL/6J mouse brain at 10 mg/kg, po by UHPLC-MS analysis; assay type: ADME, organism-based; set-up: time < 8 hr, route oral, dose 10 mg/kg; conditions: in vivo; outline: as §1
Cytochrome P450 2D6 = Cytochrome P450 2D6 (Homo sapiens, UniProt P10635); experiment: Inhibition of CYP2D6 (unknown origin) by fluorescence assay; assay type: ADME
[14] = Thermodynamic solubility of the compound in buffer at pH 1.2 incubated for 24 hrs under agitation condition by shake flask method; assay type: physicochemical; conditions: read-out: Therm_solubility
[15] = Clearance in rat cryopreserved hepatocytes assessed per 10^6 cells at 2.5 uM measured up to 90 mins by LC-MS/MS analysis; assay type: ADME, cell-based, Hepatocyte; conditions: 1.5 h; outline: as §3
[16] = Thermodynamic solubility of the compound in buffer at pH 1.2 to 6.8 incubated for 24 hrs under agitation condition by shake flask method; assay type: physicochemical; conditions: read-out: Therm_solubility
[17] = Tmax in C57BL/6J mouse brain at 10 mg/kg, po by UHPLC-MS analysis; assay type: ADME, organism-based; outline: as §1
[18] = Toxicity in BALB/c nude mouse xenografted with human OVCAR3 cells assessed as effect on body weight at 6.3 mg/kg, po qd administered for 28 days starting from day 17 post inoculation; assay type: organism-based; conditions: in vivo, 672 h, time 28 day
Outline: (§4)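 BALB/c nude mice inoculated subcutaneously with 5 × 10^6 OVCAR-3 cells on day 0. From day 17, dosed orally once daily for 28 days; controls received vehicle QD. Tumor size tracked over time, tumor weight taken at day 45, body weight recorded at set time points. n = 8, mean ± SEM; two-way ANOVA with Bonferroni or Dunnett's correction.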

[19] = Permeability of the compound in PBS at pH 7.4 incubated for 2 hrs under shaking condition by PAMPA; assay type: ADME; conditions: pH 7.4, 2 h
[20] = Half life in C57BL/6J mouse thigh muscle at 10 mg/kg, po by UHPLC-MS analysis; assay type: ADME, organism-based; outline: as §1
Cytochrome P450 2C19 = Cytochrome P450 2C19 (Homo sapiens, UniProt P33261); experiment: Inhibition of CYP2C19 (unknown origin) by fluorescence assay; assay type: ADME
[21] = AUC (0 to 8 hrs) in C57BL/6J mouse thigh muscle at 10 mg/kg, po by UHPLC-MS analysis; assay type: ADME, organism-based; set-up: time < 8 hr, route oral, dose 10 mg/kg; conditions: in vivo; outline: as §1
[22] = Tmax in C57BL/6J mouse thigh muscle at 10 mg/kg, po by UHPLC-MS analysis; assay type: ADME, organism-based; outline: as §1
[23] = Clearance in mouse cryopreserved hepatocytes assessed per 10^6 cells at 2.5 uM measured up to 90 mins by LC-MS/MS analysis; assay type: ADME, cell-based, Hepatocyte; conditions: 1.5 h; outline: as §3
OVCAR-3 [24] = experiment: Antitumor activity against human OVCAR-3 cells xenografted in BALB/c nude mouse assessed as effect on tumor size at 6.3 mg/kg, po qd administered for 28 days starting from day 17 post inoculation and measured on day 45 (reference value: 1031 mm3); conditions: time 28 day
[25] = Half life in rat cryopreserved hepatocytes at 2.5 uM measured up to 90 mins by LC-MS/MS analysis; assay type: ADME, cell-based, Hepatocyte; conditions: 1.5 h; outline: as §3
[26] = Toxicity in po dosed Wistar male rat assessed as NOAEL administered via gavage for 14 consecutive days; assay type: organism-based; conditions: in vivo, time 14 day
Outline: (§5)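 14-day pilot toxicokinetic study in Wistar rats (males and females assessed separately) and beagle dogs. NOAEL was set in mg/kg/day.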

OVCAR-3 [27] = experiment: Antitumor activity against human OVCAR-3 cells xenografted in BALB/c nude mouse assessed as tumor growth inhibition at 6.3 mg/kg, po qd administered for 28 days starting from day 17 post inoculation and measured on day 45; assay type: functional, organism-based; conditions: time 28.0 day; outline: as §4
[28] = Toxicity in BALB/c nude mouse xenografted with human OVCAR3 cells assessed as maximum tolerated dose; conditions: in vivo
[29] = Toxicity in po dosed Beagle dog assessed as NOAEL administered via gavage for 14 consecutive days; assay type: organism-based, Canis lupus familiaris; conditions: in vivo, time 14 day; outline: as §5
[30] = Ratio of drug level in brain to plasma in C57BL/6J mouse at 10 mg/kg, po by UHPLC-MS analysis; assay type: ADME, organism-based; conditions: brain and plasma, read-out: BPR
Outline: (§6)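 Male C57BL/6J mice given a single oral 10 mg/kg dose. Plasma, brain and thigh muscle sampled at set times up to 8 h. Compound extracted from each tissue and quantified by LC–MS. n = 3, mean per time point.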

Cytochrome P450 3A4 = Cytochrome P450 3A4 (Homo sapiens, UniProt P08684); experiment: Inhibition of CYP3A4 (unknown origin) by fluorescence assay; assay type: ADME
[31] = Half life in mouse cryopreserved hepatocytes at 2.5 uM measured up to 90 mins by LC-MS/MS analysis; assay type: ADME, cell-based, Hepatocyte; conditions: 1.5 h; outline: as §3
[32] = Tmax in C57BL/6J mouse plasma at 10 mg/kg, po by UHPLC-MS analysis; assay type: ADME, organism-based; outline: as §1
Mus musculus [33] = experiment: Increase in insulin level in C57BL/6J mouse plasma at 10 mg/kg, po measured after 2 hrs by UV/Vis spectrometry analysis; assay type: functional, organism-based; outline: as §2
[34] = Cmax in C57BL/6J mouse plasma at 10 mg/kg, po after 1 hr by UHPLC-MS analysis; assay type: ADME, organism-based; set-up: route oral, dose 10 mg/kg, time 1 hrs; conditions: in vivo; outline: as §1
[35] = Cmax in C57BL/6J mouse thigh muscle at 10 mg/kg, po after 30 mins by UHPLC-MS analysis; assay type: ADME, organism-based; set-up: route oral, time 30 min, dose 10 mg/kg; outline: as §1
[36] = Clearance in C57BL/6J mouse plasma at 10 mg/kg, po by UHPLC-MS analysis; assay type: ADME, organism-based; outline: as §6
[37] = Toxicity in po dosed Wistar female rat assessed as NOAEL administered via gavage for 14 consecutive days; assay type: organism-based; conditions: in vivo, time 14 day; outline: as §5

Phosphatidylinositol 4,5-bisphosphate 3-kinase catalytic subunit alpha isoform, sequence (P42336 whole entry, canonical isoform): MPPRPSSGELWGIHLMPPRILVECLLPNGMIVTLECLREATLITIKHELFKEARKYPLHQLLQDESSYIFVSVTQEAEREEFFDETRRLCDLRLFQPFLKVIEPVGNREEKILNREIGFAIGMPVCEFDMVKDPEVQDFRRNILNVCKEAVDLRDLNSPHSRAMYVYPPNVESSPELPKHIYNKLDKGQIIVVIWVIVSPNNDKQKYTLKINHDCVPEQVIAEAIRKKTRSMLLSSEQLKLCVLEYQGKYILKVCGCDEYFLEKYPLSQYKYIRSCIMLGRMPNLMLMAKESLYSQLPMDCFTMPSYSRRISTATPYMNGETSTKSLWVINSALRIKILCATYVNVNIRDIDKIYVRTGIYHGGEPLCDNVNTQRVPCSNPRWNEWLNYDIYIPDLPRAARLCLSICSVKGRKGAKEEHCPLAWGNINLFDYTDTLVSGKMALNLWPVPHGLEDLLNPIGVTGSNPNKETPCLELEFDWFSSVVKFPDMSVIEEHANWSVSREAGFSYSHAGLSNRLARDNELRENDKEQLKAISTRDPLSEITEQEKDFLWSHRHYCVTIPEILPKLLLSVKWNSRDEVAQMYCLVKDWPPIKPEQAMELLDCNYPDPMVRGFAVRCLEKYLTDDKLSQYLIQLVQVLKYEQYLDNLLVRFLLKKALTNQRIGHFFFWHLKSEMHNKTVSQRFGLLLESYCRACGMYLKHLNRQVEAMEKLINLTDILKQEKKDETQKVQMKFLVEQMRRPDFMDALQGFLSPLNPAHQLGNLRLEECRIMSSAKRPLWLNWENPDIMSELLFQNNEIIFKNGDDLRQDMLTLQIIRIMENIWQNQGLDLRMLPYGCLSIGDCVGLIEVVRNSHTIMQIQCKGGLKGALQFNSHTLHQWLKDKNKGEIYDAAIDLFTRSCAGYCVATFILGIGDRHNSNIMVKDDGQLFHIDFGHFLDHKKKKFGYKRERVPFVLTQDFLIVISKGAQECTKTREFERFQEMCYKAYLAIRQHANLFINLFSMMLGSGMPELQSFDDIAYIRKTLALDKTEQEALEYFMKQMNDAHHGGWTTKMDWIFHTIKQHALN
Cytochrome P450 3A4, sequence (P08684 whole entry): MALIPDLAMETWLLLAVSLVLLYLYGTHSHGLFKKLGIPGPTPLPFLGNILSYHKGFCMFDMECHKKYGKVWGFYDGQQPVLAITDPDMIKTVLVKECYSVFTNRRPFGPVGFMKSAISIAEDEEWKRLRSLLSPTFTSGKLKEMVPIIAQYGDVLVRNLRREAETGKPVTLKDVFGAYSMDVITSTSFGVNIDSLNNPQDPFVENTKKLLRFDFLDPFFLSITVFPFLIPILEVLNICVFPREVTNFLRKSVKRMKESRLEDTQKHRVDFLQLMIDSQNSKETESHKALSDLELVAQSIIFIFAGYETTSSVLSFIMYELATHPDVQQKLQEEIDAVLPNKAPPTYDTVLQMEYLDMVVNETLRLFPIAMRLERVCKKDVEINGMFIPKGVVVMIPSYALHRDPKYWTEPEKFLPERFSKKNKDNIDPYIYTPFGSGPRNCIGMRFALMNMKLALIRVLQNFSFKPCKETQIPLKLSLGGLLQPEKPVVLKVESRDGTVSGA
Cytochrome P450 2D6, sequence (P10635 whole entry): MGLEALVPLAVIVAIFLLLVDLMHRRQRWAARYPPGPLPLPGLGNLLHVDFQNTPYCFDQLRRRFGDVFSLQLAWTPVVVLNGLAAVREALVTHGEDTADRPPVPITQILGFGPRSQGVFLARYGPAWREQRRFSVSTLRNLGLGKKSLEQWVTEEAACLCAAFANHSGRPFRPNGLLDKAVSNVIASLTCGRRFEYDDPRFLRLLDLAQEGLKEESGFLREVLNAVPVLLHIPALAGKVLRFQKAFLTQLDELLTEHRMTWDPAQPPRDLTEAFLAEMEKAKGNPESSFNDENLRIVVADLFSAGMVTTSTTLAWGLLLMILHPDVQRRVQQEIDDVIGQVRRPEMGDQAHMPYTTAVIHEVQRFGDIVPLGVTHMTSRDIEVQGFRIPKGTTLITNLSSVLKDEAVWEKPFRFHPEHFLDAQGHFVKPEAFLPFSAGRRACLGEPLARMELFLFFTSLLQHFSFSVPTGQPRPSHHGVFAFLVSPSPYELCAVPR
Cytochrome P450 2C19, sequence (P33261 whole entry): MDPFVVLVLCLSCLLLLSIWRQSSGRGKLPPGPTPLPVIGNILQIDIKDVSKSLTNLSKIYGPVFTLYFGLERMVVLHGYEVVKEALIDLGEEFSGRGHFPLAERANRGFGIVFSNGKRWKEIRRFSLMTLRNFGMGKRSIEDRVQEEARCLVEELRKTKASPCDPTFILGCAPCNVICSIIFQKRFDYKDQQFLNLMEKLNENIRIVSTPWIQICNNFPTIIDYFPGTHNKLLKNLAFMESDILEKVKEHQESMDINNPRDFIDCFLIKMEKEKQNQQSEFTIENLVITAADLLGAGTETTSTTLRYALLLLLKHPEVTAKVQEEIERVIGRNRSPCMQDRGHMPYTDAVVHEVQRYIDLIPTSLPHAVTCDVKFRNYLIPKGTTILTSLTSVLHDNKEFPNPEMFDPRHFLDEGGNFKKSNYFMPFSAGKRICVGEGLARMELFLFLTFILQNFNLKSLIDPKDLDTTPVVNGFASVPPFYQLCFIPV

Nc1ncc(-c2nc(N3CCOCC3)nc(N3C[C@H]4CC[C@@H](C3)O4)n2)c(C(F)F)n1
IC50 (mTORC2): 84 nM
Ki [1]: 4.4 nM
IC50 (mTORC1): 139 nM
Ki [2]: 29 nM

C[C@@H]1COCCN1c1nc(-c2cnc(N)nc2C(F)F)nc(N2CCOCC2)n1
IC50 (mTORC2): 64 nM
Ki [1]: 2.7 nM
IC50 (mTORC1): 116 nM
Ki [2]: 21 nM

Nc1ncc(-c2nc(N3CCOCC3)nc(N3CCOCC3)n2)c(C(F)F)n1
half-life [3]: 1.6 h
Cmax [4]: 1020 ng/mL
IC50 (Cytochrome P450 1A2): > 100000 nM
Ratio Ki [5]: 2
Activity (Mus musculus [6]): Active
half-life [7]: 1.7 h
CLH [8]: 4 µL/min
AUC [9]: 10315 ng·h/mL
t1/2 [10]: 3.528 h
IC50 (mTORC2): 17 nM
t1/2 [11]: 5.775 h
CLH [12]: 6.7 µL/min
AUC [13]: 2757 ng·h/mL
IC50 (Cytochrome P450 2D6): > 100000 nM
solubility thermodynamic at 24 h [14]: 13.6 µg/mL (≈ 34.5 µM)
CLH [15]: 1.5 µL/min
solubility thermodynamic at 24 h [16]: > 1 µg/mL
Tmax [17]: 0.5 h
Activity [18]: Non-Toxic
permeability [19]: 8.196 ×10⁻⁶ cm/s
half-life [20]: 1.6 h
IC50 (Cytochrome P450 2C19): > 100000 nM
AUC [21]: 4526 ng·h/mL
Tmax [22]: 0.5 h
IC50 (mTORC1): 61 nM
CLH [23]: 7 µL/min
Activity (OVCAR-3 [24]): 397 mm3
t1/2 [25]: 8.67 h
NOAEL at 336 h [26]: 3.6 mg/kg
growth inhibition (GI) (OVCAR-3 [27]): Active
MTD [28]: 6.3 mg/kg
NOAEL at 336 h [29]: 10 mg/kg
Kp [30]: 0.3
IC50 (Cytochrome P450 3A4): > 100000 nM
t1/2 [31]: 3.208 h
Tmax [32]: 1 h
Activity (Mus musculus [33]): Active
Cmax [34]: 3282 ng/mL
Cmax [35]: 1810 ng/mL
CL/F [36]: 15.6 mL/min/kg
NOAEL at 336 h [37]: 2.4 mg/kg
Ki [2]: 33 nM

Nc1ncc(-c2nc(N3CCOCC3)nc(N3[C@@H]4CC[C@H]3COC4)n2)c(C(F)F)n1
IC50 (mTORC2): 73 nM
Ki [1]: 3.4 nM
IC50 (mTORC1): 91 nM
Ki [2]: 14 nM
